Results collected from several papers.
Target: Serine/threonine-protein kinase 17B (STK17B, Homo sapiens, UniProt O94768)
One construct used (O94768 1-372): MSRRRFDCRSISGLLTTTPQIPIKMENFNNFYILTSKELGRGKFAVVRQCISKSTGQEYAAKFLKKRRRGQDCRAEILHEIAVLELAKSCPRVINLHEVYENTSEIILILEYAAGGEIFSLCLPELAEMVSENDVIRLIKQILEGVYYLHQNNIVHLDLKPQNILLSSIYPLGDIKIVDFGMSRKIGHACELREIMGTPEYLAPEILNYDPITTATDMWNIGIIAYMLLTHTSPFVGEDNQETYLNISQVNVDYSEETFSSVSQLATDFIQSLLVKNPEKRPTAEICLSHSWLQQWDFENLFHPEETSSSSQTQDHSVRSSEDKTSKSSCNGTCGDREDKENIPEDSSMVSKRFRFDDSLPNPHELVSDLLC

For `O=C(NCc1ncc(C(F)(F)F)cc1Cl)c1ccc2c(c1)C1(CCS(=O)(=O)CC1)[C@H](C1CC1)N2S(=O)(=O)c1ccc(F)cc1`, the remaining binding was 85% (cell-free assay; competition with immobilised ligand; 1 µM).
The remaining binding of `Nc1ncc2c(n1)-c1c([nH]c3ccc(C#CC4CC4)cc13)CCCC2` is reported as 96% (binding; competition with immobilised ligand; 1 µM).
With `C[C@@H](c1ccc(-n2cnc3c(N)ncnc32)cc1)N1CCc2nn(C)c(Cc3ccccc3)c2C1=O` the remaining binding was 100% (binding; competition with immobilised ligand; 0.1 µM).
`COc1ncc2cc3ccccc3nc2c1C#N` has a remaining binding of 100% (cell-free assay; competition with immobilised ligand; 5 µM).
`CNC(=O)Nc1ccc2c(c1)[C@@]1(CC2)OC(=O)N(CC(=O)N(Cc2ccc(F)cc2)[C@@H](C)C(F)(F)F)C1=O` has a remaining binding of 77% (cell-free assay; competition with immobilised ligand; 1 µM).
The remaining binding of `N[C@@H]1CCN(c2nccc(-c3cnn4ncccc34)n2)C1` is reported as 100% (binding; 1 µM).
`COc1cnc(Nc2cccc(S(N)(=O)=O)c2)nc1N1CCN(c2ccccc2)CC1` has a remaining binding of 99% (binding; competition with immobilised ligand; 1 µM).
`O=C(c1ccc(Nc2ncc(Cl)c(-c3ccc(Cl)s3)n2)cc1)N1CCC(N2CCCC2)CC1` gave a remaining binding of 2.7% (binding; competition with immobilised ligand; 1 µM).
`CN([C@@H]1CCc2c(CC(=O)O)c3cc(S(C)(=O)=O)ccc3n2C1)S(=O)(=O)c1ccc(F)cc1` gave a remaining binding of 85% (cell-free assay; competition with immobilised ligand; 1 µM).
For `O=C(c1ccc(Nc2ncc(Cl)c(-c3cc4ccccc4s3)n2)cc1)N1CCC(N2CCCC2)CC1`, the remaining binding was 0% (binding; competition with immobilised ligand; 1 µM).
For `COc1ccnn2ncc(-c3ccnc(N(C)C)n3)c12`, the remaining binding was 100% (binding; 1 µM).
`Cc1noc([C@H]2C[C@@H](c3ccc(C(F)(F)F)cc3)CN(C(=O)N3CCS(=O)(=O)C3)C2)n1` has a remaining binding of 100% (cell-free assay; competition with immobilised ligand; 1 µM).
`O=C(NCCCN1CCOCC1)c1ccc(Nc2ncc(Cl)c(-c3ccc(Cl)s3)n2)cc1` gave a remaining binding of 0.45% (binding; competition with immobilised ligand; 1 µM).
The remaining binding of `Cc1cnn2ncc(-c3ccnc(N(C)C)n3)c2c1` is reported as 100% (binding; 1 µM).
With `O=C(Nc1c[nH]nc1C(=O)NC1CCNCC1)c1cc(F)cc(F)c1` the remaining binding was 100% (binding; competition with immobilised ligand; 1 µM).
For `FC(F)(F)Oc1cccc(-c2cnc3ccc(-c4ccncc4)nn23)c1`, the remaining binding was 85% (cell-free assay; competition with immobilised ligand; 5 µM).
For `CC1CCCN1c1nccc(-c2cnn3ncccc23)n1` (stereo not shown), the remaining binding was 100% (binding; 1 µM).
With `CS(=O)(=O)c1cc(C2(NC(=O)c3cncc4c3cnn4-c3ccc(F)cc3)CC2)ccn1` the remaining binding was 83% (cell-free assay; competition with immobilised ligand; 1 µM).
For `C[C@H]1CCN(c2nccc(-c3cnn4ncccc34)n2)C1`, the remaining binding was 93% (binding; 1 µM).
The remaining binding of `c1cncc(-c2cccc(Nc3nccc(NC4CCCCC4)n3)c2)c1` is reported as 77% (binding; competition with immobilised ligand; 10 µM).
With `Cc1c(C(=O)O)cc(-c2ccc(C3CCNCC3)cc2)c2ccc(-c3ccc(C(F)(F)F)cc3)cc12` the remaining binding was 100% (cell-free assay; competition with immobilised ligand; 1 µM).
With `CN(C)c1nccc(-c2cnn3ncccc23)n1` the remaining binding was 100% (binding; 1 µM).
